The nature of assay [1]: SK-BR-3 cell growth inhibitors, pilot screen, 24 h, human (AID 572;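 active = viability at or below 10% of carrier control in both of two separate runs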;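 note: compound exposure lasted between 18 and 24 h rather than exactly 24 h; 100% = carrier-treated control wells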). The note with it: SK-BR-3 viability, CellTiter-Glo luminescence, at 10 µM, stronger effect = lower value. Background: ATP-based viability assays read luminescence as a measure of living cells.
The nature of assay [2]: HUVEC growth inhibition – cell-based, human, primary screen (AID 575).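 Note: 100% = median of untreated cell wells with 0.1% DMSO on each plate.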 The conditions noted are these: HUVEC proliferation, CellTiter-Glo luminescence, 72 h; at 10 µM; stronger effect = lower value. The method, boiled down:
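Test system – primary HUVEC, no more than 12 passages · Dosing – one dose, 10 µM final, 0.1% DMSO · Times – 72 h treatment at 37 °C · Measured by – ATP-based CellTiter-Glo luminescent read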

Assay [3] can be described thus: growth inhibitors of H69AR lung tumor, primary screen, human, duplicate replicates (AID 580;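 active = viability at or under a set limit in both replicates, limit being median viability minus 3 SD, cut at about 48% in these data, passing the limit was not always enough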;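 note: 100% = mean luminescence of untreated wells and 0% = no signal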). The note with it: H69AR lung tumor cells viability, ATP luminescence, 72 h; at 10 µM; stronger effect = lower value.
Assay [4] can be described thus: reversal of MRP1-mediated doxorubicin resistance, pilot screen, H69AR cells, doxorubicin co-treatment (AID 601;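 active = viability loss from added drug above about 55%, and viability with drug at most 40%, in both replicates, limit read from the data, passing the limit was not always enough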). The conditions noted are these: CellTiter-Glo, 72 h, at 10 µM; for differential viability (reversal): stronger effect = higher value.
Assay [5] can be described thus: 384-well plate pilot, post-Golgi transport modulator project, inhibition of yeast transport mutant growth (AID 636; in the data active = inhibition above about 31%). The conditions noted are these: absorbance 615 nm, about 18 h, stronger effect = higher value.
Assay [6] is described as follows: growth suppression of yeast trafficking mutant, preliminary HTS, modulators of trafficking downstream of Golgi apparatus project, 1536-format plate, OD 615 nm (AID 637; in the data active = inhibition above about 30%). The note with it: yeast transport mutant growth, absorbance 615 nm, 18 h; stronger effect = higher value.
The mark [7] stands for this setting: H69AR cells + 2 uM doxorubicin, measured here: viability with 2 uM doxorubicin, stronger effect = lower value.
The mark [8] stands for this setting: H69AR cells, compound alone cytotoxicity.

Molecules are shown by their SMILES. The source made the active and inactive calls.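 Rule for the calls, unless noted: active = viability at or below 30% in both replicate assays; inconclusive = viability at or below 30% in just one of the two assays; inactive = the rest.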

The source of these data is PubChem BioAssay.

As for `Cc1cnc(C(=O)Nc2nnc(C(C)C)s2)cn1`, the viability – broadly, a read-out of living cells in per cent, often relative to untreated cells – in assay [1] was 113% (inactive); in assay [2], 113% (inactive); in assay [3], 87.4% (inactive); in assay [4] (setting [7]) it was 81.2%; in assay [4] (setting [8]), 87.4%. In addition, the differential viability (reversal) in assay [4] (H69AR cells + 2 uM doxorubicin) was 6.11% (inactive). Besides, the inhibition – broadly, the relative decrease from the control value, in per cent – was -0.26% (inactive) in assay [5] and -1.97% (inactive) in assay [6].
For the compound `O=C(NCCN1CCOCC1)NC1(C(F)(F)F)Oc2ccc(Cl)cc2O1` (centres undefined), the viability in assay [1] is 107% (inactive); in assay [2], 57.1% (inactive); in assay [3], 22.6% (active); in assay [4] (setting [7]) it was 39.5%; in assay [4] (setting [8]), 22.6%. Further, in assay [4] (H69AR cells + 2 uM doxorubicin), the differential viability (reversal) is -16.8% (inactive). The results for the inhibition in assay [5] and in assay [6] were -7.53% (inactive) and 0% (inactive), respectively.
For the compound `COC(=O)CC(C(=O)Nc1cc(C(=O)OC)cc(C(=O)OC)c1)N1CCN(C)CC1` (centres undefined), the viability in assay [1] is 132% (inactive); in assay [2], 99.5% (inactive); in assay [3] it was 95.6% (inactive); in assay [4] (setting [7]), 89.8%; in assay [4] (setting [8]) it was 95.6%. Moreover, the differential viability (reversal) in assay [4] (H69AR cells + 2 uM doxorubicin) is 5.77% (inactive). Besides, the inhibition was -5.62% (inactive) in assay [5] and -7.9% (inactive) in assay [6].
`COCCSc1nnc(NC(=O)CSCc2ccccc2)s1`: the viability in assay [1] was 102% (inactive); in assay [2], 103% (inactive); in assay [3], 93.1% (inactive); in assay [4] (setting [7]), 86.3%; in assay [4] (setting [8]), 93.1%. In assay [4] (H69AR cells + 2 uM doxorubicin), the differential viability (reversal) is 6.87% (inactive). Further, the inhibition is -11% (inactive) in assay [5] and 0.97% (inactive) in assay [6].
For the compound `COc1cc(C(=O)Nc2cc(-c3ccccc3)[nH]n2)cc(OC)c1OC`, the viability in assay [1] is 107% (inactive); in assay [2], 68.3% (inactive); in assay [3] it was 26% (active); in assay [4] (setting [7]) it was 71.7%; in assay [4] (setting [8]), 26%. Further, in assay [4] (H69AR cells + 2 uM doxorubicin), the differential viability (reversal) was -45.8% (inactive). Also, the inhibition is -4.27% (inactive) in assay [5] and -1.27% (inactive) in assay [6].
Take `CCCCCc1c(C)nc(SCC(=O)O)[nH]c1=O`: the viability in assay [1] was 108% (inactive); in assay [2] it was 108% (inactive); in assay [3], 111% (inactive); in assay [4] (setting [7]), 97.1%; in assay [4] (setting [8]), 111%. Also, in assay [4] (H69AR cells + 2 uM doxorubicin), the differential viability (reversal) is 14% (inactive). In addition, the inhibition is 1.23% (inactive) in assay [5] and -3.39% (inactive) in assay [6].
On to `CCCCNC(=O)c1nnn(-c2ccccc2)c1N`, for which the viability in assay [1] was 88% (inactive); in assay [2], 113% (inactive); in assay [3], 92.2% (inactive); in assay [4] (setting [7]), 92.8%; in assay [4] (setting [8]), 92.2%. Further, in assay [4] (H69AR cells + 2 uM doxorubicin), the differential viability (reversal) is -0.63% (inactive). The values for the inhibition in assay [5] and in assay [6] were 4.03% (inactive) and 2.3% (inactive), respectively.
`COc1ccc(C2=CC(=O)OC3(CCCCC3)O2)cc1`: the viability is 97% (inactive) in assay [1]; 93.2% (inactive) in assay [2]; 56.5% (inactive) in assay [3]; 85.3% in assay [4] (setting [7]); 56.5% in assay [4] (setting [8]). Also, in assay [4] (H69AR cells + 2 uM doxorubicin), the differential viability (reversal) was -28.8% (inactive). In addition, the inhibition in assay [5] was -9.18% (inactive); in assay [6] it was 7.42% (inactive).
As for `CCSc1nc(O)c(C2OC(=O)c3c2ccc(OC)c3OC)c(=O)n1-c1ccccc1` (centres undefined), the viability is 129% (inactive) in assay [1]; 94.5% (inactive) in assay [2]; 96.5% (inactive) in assay [3]; 85.1% in assay [4] (setting [7]); 96.5% in assay [4] (setting [8]). In assay [4] (H69AR cells + 2 uM doxorubicin), the differential viability (reversal) was 11.4% (inactive). For the same compound, the results for the inhibition in assay [5] and in assay [6] were -9.45% (inactive) and 4.35% (inactive), respectively.
In the case of `CCOc1cc(C2C(C#N)=C(N)Oc3n[nH]c(CC)c32)ccc1OCCN1CCOCC1` (centres undefined), the viability in assay [1] is 87% (inactive); in assay [2], 95.6% (inactive); in assay [3], 110% (inactive); in assay [4] (setting [7]), 99%; in assay [4] (setting [8]), 110%. Besides, the differential viability (reversal) in assay [4] (H69AR cells + 2 uM doxorubicin) is 11% (inactive). Also, the figures for the inhibition in assay [5] and in assay [6] were 0.27% (inactive) and 0.32% (inactive), respectively.
Take `O=C(NCc1cccnc1)/C(=N\O)c1ccccc1`: the viability in assay [1] was 73% (inactive); in assay [2] it was 111% (inactive); in assay [3] it was 98.8% (inactive); in assay [4] (setting [7]), 85.6%; in assay [4] (setting [8]), 98.8%. For the same compound, the differential viability (reversal) in assay [4] (H69AR cells + 2 uM doxorubicin) was 13.2% (inactive). For the same compound, the inhibition in assay [5] is -6.08% (inactive); in assay [6], -3.82% (inactive).
In the case of `COc1cc(NC(=O)CSCc2cnn(-c3ccccc3)c2-n2cccc2)cc(OC)c1`, the viability in assay [1] was 103% (inactive); in assay [2], 67.9% (inactive); in assay [3], 80.6% (inactive); in assay [4] (setting [7]), 75.3%; in assay [4] (setting [8]) it was 80.6%. The differential viability (reversal) in assay [4] (H69AR cells + 2 uM doxorubicin) is 5.25% (inactive). Further, the inhibition in assay [5] was -4.46% (inactive); in assay [6] it was -4.18% (inactive).
On to `Cc1nnc(SCC(=O)NCc2ccc3c(c2)OCO3)s1`, for which the viability in assay [1] is 87% (inactive); in assay [2], 103% (inactive); in assay [3], 101% (inactive); in assay [4] (setting [7]), 113%; in assay [4] (setting [8]), 101%. The differential viability (reversal) in assay [4] (H69AR cells + 2 uM doxorubicin) was -12.3% (inactive). For the same compound, the figures for the inhibition in assay [5] and in assay [6] were -2.33% (inactive) and 5.82% (inactive), respectively.
